pEC50, pIC50: −log10 of the molar value. Activity calls are given as the source filed them. No cut-off for these calls is given here.
Key:
[1] = molecular target: T1, Protease, putative (Plasmodium falciparum 3D7) (UniProt Q8I1Y2); test: Inhibition of Plasmodium falciparum 3D7 PFD0230c by fluorescence spectrophotometry
T1 sequence (whole entry): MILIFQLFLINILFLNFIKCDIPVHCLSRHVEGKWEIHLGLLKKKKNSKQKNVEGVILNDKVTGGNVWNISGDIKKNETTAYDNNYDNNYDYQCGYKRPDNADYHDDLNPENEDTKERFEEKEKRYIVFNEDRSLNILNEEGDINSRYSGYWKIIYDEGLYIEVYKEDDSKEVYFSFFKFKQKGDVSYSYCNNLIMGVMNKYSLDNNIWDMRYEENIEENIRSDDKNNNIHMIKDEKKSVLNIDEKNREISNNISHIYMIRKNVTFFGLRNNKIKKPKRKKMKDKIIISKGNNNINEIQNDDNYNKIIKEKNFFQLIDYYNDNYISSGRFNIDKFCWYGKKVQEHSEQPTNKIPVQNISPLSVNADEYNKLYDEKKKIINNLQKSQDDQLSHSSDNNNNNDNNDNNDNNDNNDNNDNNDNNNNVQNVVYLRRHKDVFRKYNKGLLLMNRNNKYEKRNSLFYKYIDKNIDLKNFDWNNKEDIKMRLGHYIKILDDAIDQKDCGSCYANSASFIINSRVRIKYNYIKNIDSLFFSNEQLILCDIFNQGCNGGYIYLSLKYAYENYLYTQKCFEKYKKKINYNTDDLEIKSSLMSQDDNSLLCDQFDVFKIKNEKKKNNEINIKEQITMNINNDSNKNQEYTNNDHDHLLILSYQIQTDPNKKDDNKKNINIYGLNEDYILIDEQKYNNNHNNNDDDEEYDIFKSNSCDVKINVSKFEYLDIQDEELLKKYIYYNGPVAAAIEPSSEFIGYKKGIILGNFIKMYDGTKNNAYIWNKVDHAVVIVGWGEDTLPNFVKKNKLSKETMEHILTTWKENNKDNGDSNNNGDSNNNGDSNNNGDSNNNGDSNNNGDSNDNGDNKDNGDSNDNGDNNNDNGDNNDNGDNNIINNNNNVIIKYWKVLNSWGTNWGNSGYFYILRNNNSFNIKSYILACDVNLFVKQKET

[2] = molecular target: T1, Protease, putative (Plasmodium falciparum 3D7); test: Inhibition of Plasmodium falciparum 3D7 PFD0230c-mediated rupture of infected human red blood cells after 24 hrs by propidium iodide staining-based FACS analysis
Procedure, shortened: (§1)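 Synchronous early schizonts (~36 h post invasion) exposed to inhibitor for 24 h at 37 °C. Cells fixed in 0.05% glutaraldehyde/PBS overnight at 4 °C, permeabilized with 0.25% Triton X-100 and stained with propidium iodide. Flow cytometry gated ring and schizont populations as fractions of total parasitemia, normalized to averaged DMSO wells. Triplicate runs.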

[3] = molecular target: T1, Protease, putative (Plasmodium falciparum 3D7); test: Inhibition of Plasmodium falciparum 3D7 PFD0230c-mediated rupture of infected human red blood cells at 10 uM after 24 hrs by giemsa staining
Procedure, shortened: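 Giemsa-stained thin blood films were read from schizonts exposed at 36 h post invasion to 10 µM inhibitor, to assess rupture and morphology.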

[4] = molecular target: T1, Protease, putative (Plasmodium falciparum 3D7); test: Inhibition of Plasmodium falciparum 3D7 PFD0230c-mediated SERA5 processing at 1 1 to 100 uM after 6 to 8 hrs by SDS-PAGE
Procedure, shortened: (§2)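 Percoll-enriched schizonts (36–40 h post invasion) treated with inhibitor for 6–8 h in serum-free RPMI. Medium run on 8% SDS-PAGE; schizont pellet solubilized in SDS loading buffer. SERA5 detected by western blot with a monoclonal recognizing the P50 product; PfSUB1 detected with antisera.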

Plasmodium falciparum [5] = test: Inhibition of Plasmodium falciparum SUB1-mediated SERA5 processing at 1 1 to 100 uM after 6 to 8 hrs by SDS-PAGE; procedure, shortened: as §2
[6] = Cytotoxicity against african green monkey BSC1 cells after 24 hrs by celltiter glo assay; assay type: cell-based; conditions: chlorocebus aethiops, bsc-1, 24 h
Procedure, shortened: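 BSC-1 African green monkey kidney epithelial cells exposed to compounds; viability read by CellTiter-Glo luminescence.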

Plasmodium falciparum [7] = test: Antiplasmodial activity against Plasmodium falciparum schizont infected in human erythrocytes assessed as inhibition of ring-stage parasite growth at 1 to 100 uM after 24 by propidium iodide staining-based FACS analysis; assay type: functional, organism-based
Plasmodium falciparum [8] = test: Antiplasmodial activity against Plasmodium falciparum schizont infected in human erythrocytes assessed as effect on schizont morphology at 1 to 100 uM after 24 by propidium iodide staining-based FACS analysis; assay type: functional, organism-based
Plasmodium falciparum [9] = test: Antiplasmodial activity against Plasmodium falciparum schizont infected in human erythrocytes assessed as effect on parasite ring-to-schizont morphology at 1 to 100 uM after 24 by propidium iodide staining-based FACS analysis; assay type: functional, organism-based
Plasmodium falciparum [10] = test: Antiplasmodial activity against Plasmodium falciparum schizont infected in human erythrocytes assessed as blockade of parasite-mediated rupture of erythrocytes after 24 by propidium iodide staining-based FACS analysis; assay type: functional, organism-based; procedure, shortened: as §1
[11] = Inhibition of Plasmodium falciparum SUB1 by fluorescence spectrophotometry
Procedure, shortened: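 Recombinant PfSUB1 cleavage of the fluorogenic peptide substrate pepF1-6R measured over a range of inhibitor concentrations. IC50 taken from the curve fit.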

Plasmodium falciparum [12] = test: Inhibition of Plasmodium falciparum SUB1-mediated rupture of infected human red blood cells at 50 uM after 24 hrs by propidium iodide staining-based FACS analysis
Procedure, shortened: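 Early schizonts (~36 h post invasion) given 50 µM compound (final) for 24 h at 37 °C, then glutaraldehyde-fixed, Triton-permeabilized and propidium iodide stained. Flow cytometric schizont fraction normalized to DMSO controls.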

Plasmodium falciparum [13] = test: Displacement of JCP104 from Plasmodium falciparum SUB1 at 50 uM by SDS-PAGE
[14] = molecular target: T2, Probable cathepsin C (Plasmodium falciparum 3D7) (UniProt Q8IIJ9); test: Inhibition of Plasmodium falciparum 3D7 cathepsin C by fluorescence spectrophotometry
T2 sequence (whole entry): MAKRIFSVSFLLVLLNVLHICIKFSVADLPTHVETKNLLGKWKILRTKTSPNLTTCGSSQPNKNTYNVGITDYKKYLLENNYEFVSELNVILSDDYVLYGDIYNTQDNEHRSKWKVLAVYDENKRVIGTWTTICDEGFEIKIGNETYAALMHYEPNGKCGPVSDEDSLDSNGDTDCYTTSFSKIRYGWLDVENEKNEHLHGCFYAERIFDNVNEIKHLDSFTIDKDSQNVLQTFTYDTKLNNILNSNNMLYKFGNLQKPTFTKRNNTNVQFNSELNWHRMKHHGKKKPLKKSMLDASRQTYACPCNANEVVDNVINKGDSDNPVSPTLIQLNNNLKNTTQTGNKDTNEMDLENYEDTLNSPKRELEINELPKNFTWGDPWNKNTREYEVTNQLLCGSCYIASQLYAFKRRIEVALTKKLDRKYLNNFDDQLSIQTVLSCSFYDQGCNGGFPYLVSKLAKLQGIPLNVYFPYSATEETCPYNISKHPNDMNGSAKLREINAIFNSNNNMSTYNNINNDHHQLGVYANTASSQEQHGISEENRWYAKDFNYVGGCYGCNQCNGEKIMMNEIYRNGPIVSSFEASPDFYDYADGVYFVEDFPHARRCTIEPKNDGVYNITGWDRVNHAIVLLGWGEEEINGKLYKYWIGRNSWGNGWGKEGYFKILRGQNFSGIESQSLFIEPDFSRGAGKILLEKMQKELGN

[15] = molecular target: T3, Falcipain-3 (Plasmodium falciparum 3D7) (UniProt Q8IIL0); test: Inhibition of Plasmodium falciparum 3D7 falcipain-3 by fluorescence spectrophotometry
T3 sequence (whole entry): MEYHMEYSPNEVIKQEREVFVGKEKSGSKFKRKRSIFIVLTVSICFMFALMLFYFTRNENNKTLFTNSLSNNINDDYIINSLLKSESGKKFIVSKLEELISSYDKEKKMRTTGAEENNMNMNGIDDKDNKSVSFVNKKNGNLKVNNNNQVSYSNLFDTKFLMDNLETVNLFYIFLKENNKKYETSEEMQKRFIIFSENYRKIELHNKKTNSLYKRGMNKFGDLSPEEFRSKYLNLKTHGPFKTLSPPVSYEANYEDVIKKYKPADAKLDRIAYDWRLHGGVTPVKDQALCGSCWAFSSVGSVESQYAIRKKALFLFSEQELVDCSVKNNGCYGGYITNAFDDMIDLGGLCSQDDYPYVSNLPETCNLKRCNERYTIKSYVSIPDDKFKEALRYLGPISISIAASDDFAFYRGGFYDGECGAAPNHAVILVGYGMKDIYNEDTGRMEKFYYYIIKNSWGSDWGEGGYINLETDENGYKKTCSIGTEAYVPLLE

Plasmodium falciparum [16] = test: Inhibition of Plasmodium falciparum 3D7 falcipain-2 by fluorescence spectrophotometry
[17] = molecular target: T4, Cysteine proteinase falcipain-1 (Plasmodium falciparum 3D7) (UniProt Q8I6V0); test: Inhibition of Plasmodium falciparum 3D7 falcipain-1 by fluorescence spectrophotometry
T4 sequence (whole entry): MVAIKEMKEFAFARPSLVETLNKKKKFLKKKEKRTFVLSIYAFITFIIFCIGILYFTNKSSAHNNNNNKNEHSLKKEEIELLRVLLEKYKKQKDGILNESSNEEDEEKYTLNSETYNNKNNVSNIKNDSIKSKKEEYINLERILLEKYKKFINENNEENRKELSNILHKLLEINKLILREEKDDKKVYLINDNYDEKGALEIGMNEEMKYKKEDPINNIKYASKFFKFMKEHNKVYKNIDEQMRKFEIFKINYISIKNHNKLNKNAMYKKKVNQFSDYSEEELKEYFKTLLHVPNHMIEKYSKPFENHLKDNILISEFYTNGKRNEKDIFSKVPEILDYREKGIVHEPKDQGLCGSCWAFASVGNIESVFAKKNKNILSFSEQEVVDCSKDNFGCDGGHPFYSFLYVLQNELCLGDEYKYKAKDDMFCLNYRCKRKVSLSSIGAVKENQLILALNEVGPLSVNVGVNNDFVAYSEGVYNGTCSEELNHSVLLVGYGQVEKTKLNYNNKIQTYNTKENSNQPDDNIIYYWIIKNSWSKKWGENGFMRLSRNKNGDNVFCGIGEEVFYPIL

[18] = molecular target: T1, Protease, putative (Plasmodium falciparum 3D7); test: Inhibition of Plasmodium falciparum 3D7 PFD0230c-mediated rupture of infected human red blood cells at 1 to 100 uM after 24 hrs by propidium iodide staining-based FACS analysis
Procedure, shortened: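 Schizonts at 36 h post invasion treated in triplicate with 1–100 µM inhibitor for 24 h, then propidium iodide stained and analyzed by flow cytometry. Schizont accumulation is expressed as fold increase over the DMSO control.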

[19] = molecular target: T5, Preprocathepsin c, putative (Plasmodium falciparum 3D7) (UniProt Q8I0V1); test: Inhibition of Plasmodium falciparum 3D7 PFL2290w by fluorescence spectrophotometry
T5 sequence (whole entry): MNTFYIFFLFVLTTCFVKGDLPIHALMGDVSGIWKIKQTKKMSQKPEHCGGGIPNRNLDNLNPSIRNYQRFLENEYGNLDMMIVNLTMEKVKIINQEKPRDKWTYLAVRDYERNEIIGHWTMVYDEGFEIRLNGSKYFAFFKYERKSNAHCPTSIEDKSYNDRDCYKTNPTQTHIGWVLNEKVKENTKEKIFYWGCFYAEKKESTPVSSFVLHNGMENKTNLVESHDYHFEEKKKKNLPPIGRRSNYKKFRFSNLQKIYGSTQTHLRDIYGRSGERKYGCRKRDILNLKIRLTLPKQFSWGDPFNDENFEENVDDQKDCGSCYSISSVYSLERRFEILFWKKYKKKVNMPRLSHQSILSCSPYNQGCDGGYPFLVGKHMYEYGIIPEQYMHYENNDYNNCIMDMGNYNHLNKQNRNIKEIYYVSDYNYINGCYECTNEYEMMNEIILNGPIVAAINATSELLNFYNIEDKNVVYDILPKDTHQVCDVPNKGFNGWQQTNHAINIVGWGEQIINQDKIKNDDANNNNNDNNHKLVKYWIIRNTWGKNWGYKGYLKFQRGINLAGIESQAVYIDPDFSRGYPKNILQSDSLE

N[C@@H](Cc1ccc(O)c([N+](=O)[O-])c1)C(=O)N[C@H](/C=C/S(=O)(=O)c1ccccc1)CCc1ccccc1
inhibition [1]: Active
inhibition [2]: Dose-dependent effect
inhibition [3]: Active
inhibition [4]: Active
inhibition (Plasmodium falciparum [5]): Active

O=C(CCCCCNC(=O)CCCC[C@H]1SC[C@H]2NC(=O)N[C@H]21)NCCCCCC(=O)Nc1ccc2c(Cl)c(OCCc3ccccc3)oc(=O)c2c1
Activity [6]: Non-toxic
inhibition (Plasmodium falciparum [7]): Active
Activity (Plasmodium falciparum [8]): inactive
Activity (Plasmodium falciparum [9]): inactive
pEC50 (Plasmodium falciparum [10]): 4.66
pIC50 [11]: 4.74
inhibition [4]: Active
inhibition (Plasmodium falciparum [5]): Active

O=C(CCCC[C@H]1SC[C@H]2NC(=O)N[C@H]21)NCCCCCC(=O)Nc1ccc2c(Cl)c(OCCc3ccccc3)oc(=O)c2c1
Activity (Plasmodium falciparum [12]): Active
inhibition (Plasmodium falciparum [12]): Active
Activity (Plasmodium falciparum [13]): Active

CCOC(=O)[C@H]1O[C@@H]1C(=O)N[C@H](C(=O)NCCc1ccc(O)cc1)[C@@H](C)CC
inhibition [3]: Active

O=C(N[C@H](/C=C/S(=O)(=O)c1ccccc1)CCc1ccccc1)C1CCCN1 (stereo not given in full)
inhibition [14]: Active
inhibition [15]: inactive
inhibition (Plasmodium falciparum [16]): inactive
inhibition [17]: Active
inhibition [18]: inactive
inhibition [3]: inactive
inhibition [4]: Active
inhibition (Plasmodium falciparum [5]): Active

O=C(CCCC[C@H]1SC[C@H]2NC(=O)N[C@H]21)Nc1ccc2c(Cl)c(OCCc3ccccc3)oc(=O)c2c1
Activity (Plasmodium falciparum [12]): Active
inhibition (Plasmodium falciparum [12]): Active
Activity (Plasmodium falciparum [13]): Active

NC(=O)[C@H](Cc1ccc(O)cc1)NC(=O)CCCCCCCCCCS(=O)(=O)/C=C/[C@H](CCc1ccccc1)NC(=O)[C@@H](N)Cc1ccc(O)c([N+](=O)[O-])c1
inhibition [14]: Active
inhibition [19]: Active
